In the RNAGym collection of RNA variant scans (doi:10.1002/anie.201605470):

B1: Osa-1-4 twister ribozyme (parent)
chain: CCGCCUAACACUGCCAAUGCCGGUCCCAAGCCCGGAUAAAAGUGGAGGGGGCGG

Variants of: B1
Assay: self-cleavage, relative activity (ratio to wild type); higher = more cleavage; co-transcriptional
Summary of the method: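 In vitro transcription at 37 °C for 2 h allowed the twister ribozyme to cleave itself as it was made. Its 54-nucleotide Oryza sativa template had been synthesised with 97 % wild-type base and 1 % of each other base at the 48 positions downstream of the cleavage site. A template-switching oligonucleotide was used for reverse transcription, followed by PCR amplification and deep sequencing. Whether reads carried upstream sequence set the cleavage status, and relative activity is the fraction cleaved normalised to wild type.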

Variant | self-cleavage
CCGCCUAACACUGCCAAUGCCGGUCCCAAGCCCGGAUAAAAGUGUAGGGCGCGG [G45U G50C] | 0.07
CCGCCUAACACUGCCAAUGCCGGUCCCAAGCCCGGAUAAAAGUGUAGGGAGCGG [G45U G50A] | 0.12
CCGCCUAACACUGCCAAUGCCGGUCCCAAGCCCGGAUAAAAGUGUAGGGUGCGG [G45U G50U] | 0.09
CCGCCUAACACUGCCAAUGCCGGUCCCAAGCCCGGAUAAAAGGGUAGGGGGCGG [G45U U43G] | 0.06
CCGCCUAACACUGCCAAUGCCGGUCCCAAGCCCGGAUAAAAGAGUAGGGGGCGG [G45U U43A] | 0.06
CCGCCUAACACUGCCAAUGCCGGUCCCAAGCCCGGAUAAAAGCGUAGGGGGCGG [G45U U43C] | 0.06
CCGCCUAACACUGCCAAUGCCGGUCCCAAGCCCGGAUAAAAGUGUAGUGGGCGG [G45U G48U] | 0.04
CCGCCUAACACUGCCAAUGCCGGUCCCAAGCCCGGAUAAAAGUGUAGAGGGCGG [G45U G48A] | 0.04
CCGCCUAACACUGCCAAUGCCGGUCCCAAGCCCGGAUAAAAGUGUAGCGGGCGG [G45U G48C] | 0.04
CCGCCUAACACUGCCAACGCCGGUCCCAAGCCCGGAUAAAAGUGUAGGGGGCGG [G45U U18C] | 0.14
CCGCCUAACACUGCCAAGGCCGGUCCCAAGCCCGGAUAAAAGUGUAGGGGGCGG [G45U U18G] | 0.19
CCGCCUAACACUGCCAAAGCCGGUCCCAAGCCCGGAUAAAAGUGUAGGGGGCGG [G45U U18A] | 0.14
CCGCCUUACACUGCCAAUGCCGGUCCCAAGCCCGGAUAAAAGUGGCGGGGGCGG [A46C A7U] | 0.02
CCGCCUCACACUGCCAAUGCCGGUCCCAAGCCCGGAUAAAAGUGGCGGGGGCGG [A46C A7C] | 0.03
CCGCCUGACACUGCCAAUGCCGGUCCCAAGCCCGGAUAAAAGUGGCGGGGGCGG [A46C A7G] | 0.04
CCGCCUAACACUGCCAAUGCCGGUCCCAAGCCCGGAUAAAAGUGGCGGGGGCGG [A46C] | 0.09
CCGCCUAACACUGCCAAUGCCGGUCCCAAGCCCGGAUAAAAGUGUACGGGGCGG [G45U G47C] | 0.04
CCGCCUAACACUGCCAAUGCCGGUCCCAAGCCCGGAUAAAAGUGUAUGGGGCGG [G45U G47U] | 0.06
CCGCCUAACACUGCCAAUGCCGGUCCCAAGCCCGGAUAAAAGUGUAAGGGGCGG [G45U G47A] | 0.04
CCGCCUAAAACUGCCAAUGCCGGUCCCAAGCCCGGAUAAAAGUGGCGGGGGCGG [A46C C9A] | 0.03
CCGCCUAAGACUGCCAAUGCCGGUCCCAAGCCCGGAUAAAAGUGGCGGGGGCGG [A46C C9G] | 0.05
CCGCCUAAUACUGCCAAUGCCGGUCCCAAGCCCGGAUAAAAGUGGCGGGGGCGG [A46C C9U] | 0.02
CCGCCUAACACUGCCAAUGCCGGUCCCAAGCCCGGACAAAAGUGUAGGGGGCGG [G45U U37C] | 0.17
CCGCCUAACACUGCCAAUGCCGGUCCCAAGCCCGGAGAAAAGUGUAGGGGGCGG [G45U U37G] | 0.21
CCGCCUAACACUGCCAAUGCCGGUCCCAAGCCCGGAAAAAAGUGUAGGGGGCGG [G45U U37A] | 0.09

Variant | self-cleavage
CCGCCUAGCACUGCCAAUGCCGGUCCCAAGCCCGGAUAAAAGUGGCGGGGGCGG [A46C A8G] | 0.02
CCGCCUACCACUGCCAAUGCCGGUCCCAAGCCCGGAUAAAAGUGGCGGGGGCGG [A46C A8C] | 0.03
CCGCCUAUCACUGCCAAUGCCGGUCCCAAGCCCGGAUAAAAGUGGCGGGGGCGG [A46C A8U] | 0.03
CCGCCUAACACUGCCAAUGCCGGUCCCAAGCCCGGAUAAAAGUGUAGGGGGCCG [G45U G53C] | 0.03
CCGCCUAACACUGCCAAUGCCGGUCCCAAGCCCGGAUAAAAGUGUAGGGGGCAG [G45U G53A] | 0.07
CCGCCUAACACUGCCAAUGCCGGUCCCAAGCCCGGAUAAAAGUGUAGGGGGCUG [G45U G53U] | 0.05
CCGCCUAACACUGCCAAUGCCGGGCCCAAGCCCGGAUAAAAGUGUAGGGGGCGG [G45U U24G] | 0.02
CCGCCUAACACUGCCAAUGCCGGCCCCAAGCCCGGAUAAAAGUGUAGGGGGCGG [G45U U24C] | 0.04
CCGCCUAACACUGCCAAUGCCGGACCCAAGCCCGGAUAAAAGUGUAGGGGGCGG [G45U U24A] | 0.04
CCGCCUAACACUGCCAAUGCCGGUCCCAAGCCCGGAUAAAAGUGUAGGGGGCGG [G45U] | 0.17
CCGCCUAACACUGCCAAUGCCGGUCCCAAGCCCGGAUAAAAGUGUAGGUGGCGG [G45U G49U] | 0.04
CCGCCUAACACUGCCAAUGCCGGUCCCAAGCCCGGAUAAAAGUGUAGGCGGCGG [G45U G49C] | 0.02
CCGCCUAACACUGCCAAUGCCGGUCCCAAGCCCGGAUAAAAGUGUAGGAGGCGG [G45U G49A] | 0.04
CCGCCUAACAAUGCCAAUGCCGGUCCCAAGCCCGGAUAAAAGUGGCGGGGGCGG [A46C C11A] | 0.04
CCGCCUAACAGUGCCAAUGCCGGUCCCAAGCCCGGAUAAAAGUGGCGGGGGCGG [A46C C11G] | 0.03
CCGCCUAACACGGCCAAUGCCGGUCCCAAGCCCGGAUAAAAGUGUAGGGGGCGG [G45U U12G] | 0.07
CCGCCUAACACCGCCAAUGCCGGUCCCAAGCCCGGAUAAAAGUGUAGGGGGCGG [G45U U12C] | 0.06
CCGCCUAACACAGCCAAUGCCGGUCCCAAGCCCGGAUAAAAGUGUAGGGGGCGG [G45U U12A] | 0.06
CCGCCUAACACUGCCAAUGCCGGUCCCAAGCCCGGAUAAAAGUGUAGGGGGCGC [G45U G54C] | 0.06
CCGCCUAACACUGCCAAUGCCGGUCCCAAGCCCGGAUAAAAGUGUAGGGGGCGA [G45U G54A] | 0.1
CCGCCUAACACUGCCAAUGCCGGUCCCAAGCCCGGAUAAAAGUGUAGGGGGCGU [G45U G54U] | 0.2
CCGCCUAACACUGCCAAUGCCGGUCCCAAGCCCGGAUAAAAGUGUAGGGGUCGG [G45U G51U] | 0.05
CCGCCUAACACUGCCAAUGCCGGUCCCAAGCCCGGAUAAAAGUGUAGGGGCCGG [G45U G51C] | 0.04
CCGCCUAACACUGCCAAUGCCGGUCCCAAGCCCGGAUAAAAGUGUAGGGGACGG [G45U G51A] | 0.08
